Calls of active or inactive are those of the source. The rule behind the calls is not given here.
Experiments:
HEK293 [1] = test: Effect on intracellular calcium level in non transfected HEK293 cells assessed as increase in fura-2 ratio; assay type: functional, cell-based; settings: Homo sapiens
Outline: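 GFP-negative cells from the same coverslips as the mTRPV4-transfected HEK293 cells served as untransfected controls. Cells were loaded with 4 µM Fura-2 AM for 30 min at 37 °C and perfused with Krebs solution (pH 7.4). ∆Fura-2 ratio was taken as (Rt−Rt0)/Rt0 from 340/380 nm excitation, with background subtracted.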

[2] = molecular target: Transient receptor potential cation channel subfamily V member 4 (Mus musculus, UniProt Q9EPK8); test: Activation of mouse wild type TRPV4 expressed in HEK293 cells assessed as increase in intracellular calcium concentration; assay type: cell-based
Outline: (§1)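 mTRPV4 (wild type or the Y556A, S557A or W586A TM3-4 mutant) in pCAGGS/Ires-GFP was transiently transfected into HEK293 cells and incubated overnight. GFP-positive cells on poly-L-lysine coverslips were loaded with 4 µM Fura-2 AM for 30 min at 37 °C and perfused with Krebs solution (1.5 mM CaCl2, pH 7.4). The 340/380 nm ratio (510 nm emission) gave ∆Fura-2 ratio. EC50 came from a Hill fit, >15 cells, three transfections.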

[3] = molecular target: Transient receptor potential cation channel subfamily V member 1 (Homo sapiens) (UniProt Q8NER1); test: Activation of TRPV1 expressed in HEK293 cells assessed as increase in intracellular calcium concentration; assay type: cell-based
Outline: (§2)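 HEK293 cells grown in DMEM with 10% human serum at 37 °C/10% CO2 and transfected with the TRPV channel. Cells were loaded with 4 µM Fura-2 AM for 30 min at 37 °C and perfused with Krebs buffer (1.5 mM CaCl2, pH 7.4). Read-out is single-cell 340/380 nm fura-2 ratio imaging against nontransfected cells.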

[4] = molecular target: Transient receptor potential cation channel subfamily V member 4 (Mus musculus) (UniProt Q9EPK8); test: Activation of mouse wild type TRPV4 expressed in HEK293 cells assessed as increase in intracellular calcium concentration at 500 nM
[5] = molecular target: T1, Transient receptor potential cation channel subfamily V member 2 (Homo sapiens) (UniProt Q9Y5S1); test: Activation of TRPV2 expressed in HEK293 cells assessed as increase in intracellular calcium concentration; assay type: cell-based; outline: as §2
T1 sequence (whole entry): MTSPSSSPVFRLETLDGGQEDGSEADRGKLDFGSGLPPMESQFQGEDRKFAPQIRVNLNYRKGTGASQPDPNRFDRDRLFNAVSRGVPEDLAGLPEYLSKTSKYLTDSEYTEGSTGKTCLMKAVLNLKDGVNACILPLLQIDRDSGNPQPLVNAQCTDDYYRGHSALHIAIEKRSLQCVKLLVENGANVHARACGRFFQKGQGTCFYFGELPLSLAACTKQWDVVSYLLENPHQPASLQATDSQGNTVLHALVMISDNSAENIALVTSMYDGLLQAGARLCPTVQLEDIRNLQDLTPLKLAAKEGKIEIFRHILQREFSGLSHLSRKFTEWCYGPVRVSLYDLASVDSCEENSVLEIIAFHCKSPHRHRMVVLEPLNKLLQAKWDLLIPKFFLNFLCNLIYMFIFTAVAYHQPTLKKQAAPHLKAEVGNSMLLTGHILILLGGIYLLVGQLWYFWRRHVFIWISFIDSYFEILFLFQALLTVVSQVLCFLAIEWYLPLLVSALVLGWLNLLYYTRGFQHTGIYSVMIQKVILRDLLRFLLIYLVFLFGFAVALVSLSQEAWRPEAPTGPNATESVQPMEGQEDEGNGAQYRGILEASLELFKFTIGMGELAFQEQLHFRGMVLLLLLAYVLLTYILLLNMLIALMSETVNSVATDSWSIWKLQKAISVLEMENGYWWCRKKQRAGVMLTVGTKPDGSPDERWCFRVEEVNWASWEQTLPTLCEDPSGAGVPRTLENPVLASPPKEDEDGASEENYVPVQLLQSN

[6] = molecular target: Transient receptor potential cation channel subfamily V member 4 (Mus musculus, UniProt Q9EPK8, Y556A); test: Activation of mouse TRPV4 Y556A mutant expressed in HEK293 cells assessed as increase in intracellular calcium concentration; assay type: cell-based; outline: as §1
[7] = molecular target: Transient receptor potential cation channel subfamily V member 4 (Mus musculus) (UniProt Q9EPK8); test: Activation of mouse wild type TRPV4 expressed in HEK293 cells assessed as increase in intracellular calcium concentration at 0.1 uM; assay type: cell-based
[8] = molecular target: T2, Transient receptor potential cation channel subfamily V member 3 (Homo sapiens) (UniProt Q8NET8); test: Activation of TRPV3 expressed in HEK293 cells assessed as increase in intracellular calcium concentration; assay type: cell-based; outline: as §2
T2 sequence (whole entry): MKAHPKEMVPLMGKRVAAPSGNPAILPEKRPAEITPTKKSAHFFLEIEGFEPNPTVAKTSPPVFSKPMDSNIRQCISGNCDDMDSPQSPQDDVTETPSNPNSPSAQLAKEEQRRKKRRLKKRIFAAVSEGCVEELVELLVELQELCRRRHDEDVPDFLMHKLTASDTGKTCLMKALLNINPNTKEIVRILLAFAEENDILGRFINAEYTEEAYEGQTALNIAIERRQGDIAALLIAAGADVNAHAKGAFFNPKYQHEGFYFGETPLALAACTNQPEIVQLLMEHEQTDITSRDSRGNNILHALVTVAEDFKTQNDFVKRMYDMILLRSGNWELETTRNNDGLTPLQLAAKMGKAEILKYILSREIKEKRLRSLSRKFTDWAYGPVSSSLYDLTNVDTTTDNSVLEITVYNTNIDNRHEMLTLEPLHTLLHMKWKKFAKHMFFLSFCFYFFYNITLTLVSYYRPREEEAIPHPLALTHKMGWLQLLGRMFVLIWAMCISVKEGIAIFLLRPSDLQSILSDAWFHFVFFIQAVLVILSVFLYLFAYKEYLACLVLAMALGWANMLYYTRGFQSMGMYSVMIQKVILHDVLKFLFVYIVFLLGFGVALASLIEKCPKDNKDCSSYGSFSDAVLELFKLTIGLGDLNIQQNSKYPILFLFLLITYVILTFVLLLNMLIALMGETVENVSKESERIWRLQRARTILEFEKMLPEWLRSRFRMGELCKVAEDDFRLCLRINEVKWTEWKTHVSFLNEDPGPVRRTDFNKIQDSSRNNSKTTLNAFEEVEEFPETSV

[9] = tested on: Transient receptor potential cation channel subfamily V member 4 (Mus musculus), Q9EPK8 [Y556A]; test: Agonist activity at mouse TRPV4 Y556A mutant expressed in HEK293 cells assessed as increase in intracellular calcium measured by fura-2 fluorescence ratio; assay type: functional, cell-based
Outline: (§3)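 HEK293 cells transiently transfected with W586A or Y556A mouse TRPV4 mutants alongside wild type. Dose-response by single-cell fura-2 Ca2+ imaging, read as ΔFura-2 ratio. More than 15 cells per point from three independent transfections. Hill fit used, significance set at p < 0.05.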

[10] = molecular target: Transient receptor potential cation channel subfamily V member 4 (Mus musculus, UniProt Q9EPK8, W586A); test: Activation of mouse TRPV4 W586A mutant expressed in HEK293 cells assessed as increase in intracellular calcium concentration; assay type: cell-based; outline: as §1
[11] = molecular target: Transient receptor potential cation channel subfamily V member 4 (Mus musculus, UniProt Q9EPK8, S557A); test: Activation of mouse TRPV4 S557A mutant expressed in HEK293 cells assessed as increase in intracellular calcium concentration; assay type: cell-based; outline: as §1
[12] = molecular target: Transient receptor potential cation channel subfamily V member 4 (Mus musculus) (UniProt Q9EPK8); test: Activation of mouse wild type TRPV4 expressed in HEK293 cells assessed as outward-inward rectifying current density at 500 nM at a holding potential of 100 mV by whole cell patch-clamp assay in absence of calcium; assay type: cell-based
Outline: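 Whole-cell patch clamp was run on mTRPV4-transfected HEK293 cells using ramps from -100 to +100 mV. CaCl2 was omitted from both solutions. Bath (mM): 150 NaCl, 6 CsCl, 1 MgCl2, 10 glucose, 10 HEPES, pH 7.4. Pipette (mM): 20 CsCl, 100 aspartate, 1 MgCl2, 10 HEPES, 4 Na-ATP, 10 BAPTA, pH 7.4. Agonist was added to the bath. Five cells, >2 transfections.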

[13] = molecular target: Transient receptor potential cation channel subfamily V member 4 (Mus musculus) (UniProt Q9EPK8); test: Agonist activity at mouse wild type TRPV4 expressed in HEK293 cells assessed as increase in intracellular calcium measured by fura-2 fluorescence ratio; assay type: functional, cell-based
Outline: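 Mouse TRPV4 (pCAGGS/Ires-GFP) transiently transfected into HEK293 cells, incubated overnight, then seeded on poly-L-lysine coverslips. GFP-positive cells loaded with 4 µM Fura-2 AM for 30 min at 37 °C and perfused with Krebs (pH 7.4). ΔFura-2 ratio taken as (Rt−R0)/R0 at the maximal response. EC50 from a Hill fit over >15 cells from three transfections, mean ± SEM.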

HEK293 [14] = test: Effect on intracellular calcium level in non transfected HEK293 cells at >10 uM; assay type: functional, cell-based; settings: Homo sapiens
Outline: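 GFP-negative (untransfected) HEK293 cells from the same coverslips were imaged by fura-2 ratio. Compound was applied at concentrations above 10 µM.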

[15] = molecular target: Transient receptor potential cation channel subfamily V member 4 (Mus musculus) (UniProt Q9EPK8); test: Activation of mouse wild type TRPV4 expressed in HEK293 cells assessed as increase in intracellular calcium concentration at 500 nM in presence of TRP antagonist ruthenium red
[16] = molecular target: Transient receptor potential cation channel subfamily V member 4 (Mus musculus) (UniProt Q9EPK8); test: Activation of mouse wild type TRPV4 expressed in HEK293 cells assessed as outward-inward rectifying current density at 500 nM at a holding potential of 100 mV by whole cell patch-clamp assay in presence of calcium; assay type: cell-based
Outline: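 Whole-cell patch clamp was run on mTRPV4-transfected HEK293 cells using ramps from -100 to +100 mV. Bath (mM): 150 NaCl, 6 CsCl, 1 MgCl2, 5 CaCl2, 10 glucose, 10 HEPES, pH 7.4. Pipette (mM): 20 CsCl, 100 aspartate, 1 MgCl2, 10 HEPES, 4 Na-ATP, 10 BAPTA, free Ca2+ buffered to 200 nM, pH 7.4. Agonist was added to the bath. Five cells, >2 transfections.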

[17] = tested on: Transient receptor potential cation channel subfamily V member 4 (Mus musculus), Q9EPK8 [W586A]; test: Agonist activity at mouse TRPV4 W586A mutant expressed in HEK293 cells assessed as increase in intracellular calcium measured by fura-2 fluorescence ratio; assay type: functional, cell-based; outline: as §3
Transient receptor potential cation channel subfamily V member 4 (Mus musculus), Q9EPK8 [W586A], sequence (Q9EPK8 whole entry W586A): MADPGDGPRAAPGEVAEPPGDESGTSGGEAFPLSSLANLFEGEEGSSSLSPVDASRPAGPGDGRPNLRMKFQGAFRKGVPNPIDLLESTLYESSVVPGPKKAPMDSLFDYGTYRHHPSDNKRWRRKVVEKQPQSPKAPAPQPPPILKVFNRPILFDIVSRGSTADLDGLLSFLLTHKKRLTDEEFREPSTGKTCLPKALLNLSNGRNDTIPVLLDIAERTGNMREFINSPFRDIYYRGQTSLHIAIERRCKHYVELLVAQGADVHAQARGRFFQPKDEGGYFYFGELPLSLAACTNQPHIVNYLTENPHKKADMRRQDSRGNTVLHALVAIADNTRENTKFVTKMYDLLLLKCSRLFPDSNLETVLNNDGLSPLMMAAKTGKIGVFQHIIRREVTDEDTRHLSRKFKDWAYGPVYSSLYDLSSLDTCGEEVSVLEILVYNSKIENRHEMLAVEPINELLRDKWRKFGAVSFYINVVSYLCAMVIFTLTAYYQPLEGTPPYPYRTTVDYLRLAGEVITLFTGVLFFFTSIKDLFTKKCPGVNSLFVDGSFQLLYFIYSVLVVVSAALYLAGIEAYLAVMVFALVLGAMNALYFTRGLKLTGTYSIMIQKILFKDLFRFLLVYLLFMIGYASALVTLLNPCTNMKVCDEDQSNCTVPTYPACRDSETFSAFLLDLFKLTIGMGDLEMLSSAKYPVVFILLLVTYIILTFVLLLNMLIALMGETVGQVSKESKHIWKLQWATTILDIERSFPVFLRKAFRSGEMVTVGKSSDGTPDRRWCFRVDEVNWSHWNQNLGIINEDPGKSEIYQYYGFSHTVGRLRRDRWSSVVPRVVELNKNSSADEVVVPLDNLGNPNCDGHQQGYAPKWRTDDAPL

Transient receptor potential cation channel subfamily V member 4 (Mus musculus, UniProt Q9EPK8), sequence (Q9EPK8 whole entry, the tested form may be a part): as the sequence (Q9EPK8 whole entry W586A) above, with A586W counted along it
Transient receptor potential cation channel subfamily V member 4 (Mus musculus), sequence (Q9EPK8 whole entry, the tested form may be a part): as the sequence (Q9EPK8 whole entry W586A) above, with A586W counted along it
Transient receptor potential cation channel subfamily V member 4 (Mus musculus, UniProt Q9EPK8, Y556A), sequence (Q9EPK8 whole entry Y556A): as the sequence (Q9EPK8 whole entry W586A) above, with Y556A, A586W counted along it
Transient receptor potential cation channel subfamily V member 4 (Mus musculus), Q9EPK8 [Y556A], sequence (Q9EPK8 whole entry Y556A): as the sequence (Q9EPK8 whole entry W586A) above, with Y556A, A586W counted along it
Transient receptor potential cation channel subfamily V member 4 (Mus musculus, UniProt Q9EPK8, S557A), sequence (Q9EPK8 whole entry S557A): as the sequence (Q9EPK8 whole entry W586A) above, with S557A, A586W counted along it
Transient receptor potential cation channel subfamily V member 1 (Homo sapiens), sequence (Q8NER1 whole entry, the tested form may be a part): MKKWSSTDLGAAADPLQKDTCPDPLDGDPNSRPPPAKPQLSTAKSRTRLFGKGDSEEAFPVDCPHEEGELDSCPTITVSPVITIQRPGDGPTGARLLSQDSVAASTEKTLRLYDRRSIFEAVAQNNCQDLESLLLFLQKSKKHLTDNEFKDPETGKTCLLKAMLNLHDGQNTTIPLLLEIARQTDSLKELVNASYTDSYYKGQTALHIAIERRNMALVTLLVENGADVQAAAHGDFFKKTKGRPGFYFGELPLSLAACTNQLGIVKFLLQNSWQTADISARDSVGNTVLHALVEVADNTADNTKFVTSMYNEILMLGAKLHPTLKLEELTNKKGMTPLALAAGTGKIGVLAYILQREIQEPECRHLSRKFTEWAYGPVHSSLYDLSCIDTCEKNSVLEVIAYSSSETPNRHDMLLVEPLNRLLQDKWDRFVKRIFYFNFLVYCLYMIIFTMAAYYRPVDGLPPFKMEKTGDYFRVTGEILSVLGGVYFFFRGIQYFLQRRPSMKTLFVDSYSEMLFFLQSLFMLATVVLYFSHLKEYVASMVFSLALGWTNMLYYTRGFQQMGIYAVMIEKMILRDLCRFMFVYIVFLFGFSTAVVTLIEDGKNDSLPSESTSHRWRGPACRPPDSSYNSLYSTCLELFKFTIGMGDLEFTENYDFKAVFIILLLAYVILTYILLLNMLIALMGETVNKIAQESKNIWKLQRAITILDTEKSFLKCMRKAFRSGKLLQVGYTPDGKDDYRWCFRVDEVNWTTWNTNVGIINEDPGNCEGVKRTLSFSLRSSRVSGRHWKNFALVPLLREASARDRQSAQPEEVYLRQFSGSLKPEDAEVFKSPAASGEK
Transient receptor potential cation channel subfamily V member 4 (Mus musculus, UniProt Q9EPK8, W586A), sequence (Q9EPK8 whole entry W586A): as the sequence (Q9EPK8 whole entry W586A) above

CCCCCCCCCC(=O)O[C@@]12[C@H](O)[C@@H](C)[C@@]3(O)[C@@H](C=C(CO)C[C@@]4(O)C(=O)C(C)=C[C@@H]34)[C@@H]1C2(C)C
Activity (HEK293 [1]): Active
EC50 [2]: 0.45 µM

CC(=O)O[C@@H]1[C@@H](C)[C@@]2(O)[C@@H](C=C(CO)C[C@@]3(O)C(=O)C(C)=C[C@@H]23)[C@@H]2C(C)(C)[C@]12OC(C)=O
EC50 [2]: > 50 µM

CCCC(=O)O[C@@H]1[C@@H](C)[C@@]2(O)[C@@H](C=C(CO)C[C@]3(O)C(=O)C(C)=C[C@@H]23)[C@@H]2C(C)(C)[C@]12OC(=O)CCC
EC50 [2]: 22.5 µM

CCCCCCCCCC(=O)O[C@@H]1[C@@H](C)[C@]2(O)[C@@H]3C4C([C@H]2[C@@H]2C(C)(C)[C@]12OC(=O)CCCCCCCCC)C1(CO)C[C@H]3C(=O)C41C (stereo partly specified)
Activity [3]: inactive
Activity [4]: Active
Activity [5]: inactive
EC50 [6]: 9.36 µM
Activity [7]: Active
Activity [8]: inactive
Activity [9]: Active
EC50 [10]: 3.64 µM
EC50 [11]: 0.24 µM
EC50 [2]: 0.175 µM
Activity [12]: 635
Activity [13]: Active
Activity (HEK293 [14]): Active
Activity [15]: inactive
Activity [16]: 505
Activity [17]: Active

CCCCCCCCC(=O)O[C@@H]1[C@@H](C)[C@@]2(O)[C@@H](C=C(CO)C[C@@]3(O)C(=O)C(C)=C[C@@H]23)[C@@H]2C(C)(C)[C@]12OC(=O)CCCCCCCC
EC50 [2]: > 50 µM

Reference: ChEMBL document CHEMBL1138474, “Modulation of the transient receptor potential vanilloid channel TRPV4 by 4alpha-phorbol esters: a structure-activity study” (J Med Chem, 2009)
